Assay results reported in ChEMBL document CHEMBL1138087, “Synthesis and evaluation of N-aryl pyrrolidinones as novel anti-HIV-1 agents. Part 1” (Bioorg Med Chem Lett, 2006).

Columns and labels:
HEK293 = experiment: Cytotoxicity against HEK293T cells; assay type: functional; conditions: Homo sapiens
Method in brief: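 293T cells seeded at 700 cells/well and cultured 24 h at 37 °C under 5% CO₂. Serially diluted compound in DMSO added to uninfected cells, then a further 48 h at 37 °C. Viability read by fluorescence after Alamar Blue (diluted 1:1 in DMEM) and 4 h at room temperature.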

[1] = tested on: Human immunodeficiency virus 1; experiment: Antiviral activity against wild type HIV1 virus; assay type: functional, organism-based
Method in brief: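 HEK 293T cells grown in DMEM with 10% FBS and Pen/Strep/Glutamine. Seeded at 700 cells/well, cultured 24 h at 37 °C under 5% CO₂. Serially diluted compound in DMSO added, then 1 h at 37 °C. HIV reporter virus added at MOI about 1.0, cells cultured a further 48 h at 37 °C. Luciferase read-out with Bright-Glo reagent.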

[2] = tested on: Human immunodeficiency virus 1; experiment: Selectivity for wild type HIV1 virus over HIV1 K103N/L100I mutant; assay type: functional
[3] = tested on: Human immunodeficiency virus 1; experiment: Antiviral activity against HIV1 Y181C mutant; assay type: functional, organism-based
Method in brief: (§1)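 HEK 293T cells grown in DMEM with 10% FBS and Pen/Strep/Glutamine. Cells seeded at 700 cells/well and cultured 24 h at 37 °C under 5% CO₂. Compounds serially diluted in DMSO were added and incubated 1 h at 37 °C. Cells were then infected with HIV reporter virus at MOI ~1.0 and cultured a further 48 h at 37 °C. Read-out was luciferase activity (Bright-Glo).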

[4] = tested on: Human immunodeficiency virus 1; experiment: Antiviral activity against HIV1 L100I mutant; assay type: functional, organism-based; method in brief: as §1
[5] = tested on: Human immunodeficiency virus 1; experiment: Selectivity for wild type HIV1 virus over HIV1 K103N mutant; assay type: functional
[6] = tested on: Human immunodeficiency virus 1; experiment: Antiviral activity against HIV1 K103N/L100I mutant; assay type: functional, organism-based; method in brief: as §1
[7] = tested on: Human immunodeficiency virus 1; experiment: Selectivity for wild type HIV1 virus over HIV1 Y181C mutant; assay type: functional
[8] = tested on: Human immunodeficiency virus 1; experiment: Antiviral activity against HIV1 K103N mutant; assay type: functional, organism-based; method in brief: as §1
[9] = tested on: Human immunodeficiency virus 1; experiment: Selectivity for wild type HIV1 virus over HIV1 L100I mutant; assay type: functional

SMILES	CC50 (HEK293) [nM]	EC50 [1] [nM]	other results
COc1ccc([C@H]2CC(=O)N(c3cccc(NC(=O)C(=O)c4cccs4)c3)C2)cc1OC1CCCC1	> 10000	502	
COc1ccc([C@H]2CC(=O)N(c3cccc(NS(=O)(=O)c4c(Br)nn(C)c4Cl)c3)C2)cc1OC1CCCC1	> 10000	53	
COc1ccc([C@H]2CC(=O)N(c3cccc(NCCCc4ccccc4)c3)C2)cc1OC1CCCC1	> 10000	7900	
CCCCNc1cccc(N2C[C@@H](c3ccc(OC)c(OC4CCCC4)c3)CC2=O)c1	> 10000	6960	
COc1ccc([C@H]2CC(=O)N(C(=O)c3ccccc3)C2)cc1OC1CCCC1	> 10000	> 10000	
COc1ccc([C@H]2CC(=O)N(c3cccc(C)c3)C2)cc1OC1CCCC1	> 10000	419	
COc1ccc([C@H]2CC(=O)N(c3cccc(NC(=O)C(C)=O)c3)C2)cc1OC1CCCC1	> 10000	5790	
COc1cccc(C(=O)C(=O)Nc2cccc(N3C[C@@H](c4ccc(OC)c(OC5CCCC5)c4)CC3=O)c2)c1	> 10000	502	
COc1ccc([C@H]2CC(=O)N(c3ccc(C#N)cc3)C2)cc1OC1CCCC1	> 10000	660	
COc1ccc([C@H]2CC(=O)N(C(C)=O)C2)cc1OC1CCCC1	> 10000	> 10000	
COc1ccc([C@H]2CC(=O)N(c3cccc([S+](C)[O-])c3)C2)cc1OC1CCCC1 (stereo partly specified)	> 10000	> 10000	
COc1ccc([C@H]2CC(=O)N(c3ccncc3)C2)cc1OC1CCCC1	> 10000	110	
COc1ccc([C@H]2CC(=O)N(c3ccccc3C(F)(F)F)C2)cc1OC1CCCC1	> 10000	> 10000	
COc1ccc([C@H]2CC(=O)N(c3cccc(O)c3)C2)cc1OC1CCCC1	> 10000	1780	
COc1ccc([C@H]2CC(=O)N(c3cccc(NS(=O)(=O)c4ccccc4Cl)c3)C2)cc1OC1CCCC1	> 10000	42	Selectivity ratio [2]: 0.67; EC50 [3]: 557 nM; EC50 [4]: 19 nM; Selectivity ratio [5]: 4; EC50 [6]: 28 nM; Selectivity ratio [7]: 13; EC50 [8]: 170 nM; Selectivity ratio [9]: 0.45
COc1ccc([C@H]2CC(=O)N(c3cccc(S(C)(=O)=O)c3)C2)cc1OC1CCCC1	> 10000	> 10000	
COc1ccc([C@H]2CC(=O)N(c3cccc(NS(=O)(=O)c4ccc(F)cc4)c3)C2)cc1OC1CCCC1	> 10000	102	
COc1ccc([C@H]2CC(=O)N(c3cccc(NS(=O)(=O)c4ccccc4Br)c3)C2)cc1OC1CCCC1	> 10000	42	Selectivity ratio [2]: 0.52; EC50 [3]: 794 nM; EC50 [4]: 16 nM; Selectivity ratio [5]: 6.9; EC50 [6]: 22 nM; Selectivity ratio [7]: 19; EC50 [8]: 292 nM; Selectivity ratio [9]: 0.38
COc1ccc([C@H]2CC(=O)N(c3ccccc3)C2)cc1OC1CCCC1	> 10000	2280	
COc1ccc([C@H]2CC(=O)N(c3ccc(C)cc3)C2)cc1OC1CCCC1	> 10000	3260	
COc1ccc([C@H]2CC(=O)N(c3cccc(NS(=O)(=O)c4cccc(Br)c4)c3)C2)cc1OC1CCCC1	> 10000	71	Selectivity ratio [2]: 1.1; EC50 [3]: 2260 nM; EC50 [4]: 53 nM; Selectivity ratio [5]: 13; EC50 [6]: 83 nM; Selectivity ratio [7]: 32; EC50 [8]: 923 nM; Selectivity ratio [9]: 0.74
COc1ccc([C@H]2CC(=O)N(c3cccc(NC(=O)C(=O)c4cccc(N(C)C)c4)c3)C2)cc1OC1CCCC1	> 10000	124	
COc1ccc([C@H]2CC(=O)N(c3ccccc3C)C2)cc1OC1CCCC1	> 10000	> 10000	
COc1ccc([C@H]2CC(=O)N(c3cccnc3)C2)cc1OC1CCCC1	> 10000	2370	
COc1ccc([C@H]2CC(=O)N(c3cccc(C#N)c3)C2)cc1OC1CCCC1	> 10000	520	

SMILES	CC50 (HEK293) [nM]	EC50 [1] [nM]	other results
COc1ccc([C@H]2CC(=O)N(Cc3cccc(N)c3)C2)cc1OC1CCCC1	> 10000	> 10000	
COc1ccc([C@@H]2CNC(=O)C2)cc1OC1CCCC1 [(-)-ROLIPRAM]	> 10000	> 10000	
COc1ccc([C@H]2CC(=O)N(c3ccccn3)C2)cc1OC1CCCC1	> 10000	2630	
COc1ccc(S(=O)(=O)Nc2cccc(N3C[C@@H](c4ccc(OC)c(OC5CCCC5)c4)CC3=O)c2)cc1	> 10000	256	
COc1ccc([C@H]2CC(=O)N(Cc3cccc([N+](=O)[O-])c3)C2)cc1OC1CCCC1	> 10000	> 10000	
COc1ccc([C@H]2CC(=O)N(c3cccc(NS(=O)(=O)c4cccc(OC(F)(F)F)c4)c3)C2)cc1OC1CCCC1	> 10000	800	
COc1ccc([C@H]2CC(=O)N(c3cccc(NCC4CCOC4)c3)C2)cc1OC1CCCC1 (stereo partly specified)	> 10000	1020	
COc1ccc([C@H]2CC(=O)N(c3ccc([S+](C)[O-])cc3)C2)cc1OC1CCCC1 (stereo partly specified)	7510	40	
COc1ccc([C@H]2CC(=O)N(c3cc(N)cc(F)c3)C2)cc1OC1CCCC1	> 10000	80	
COc1ccc([C@H]2CC(=O)N(c3ccc(N)cc3)C2)cc1OC1CCCC1	> 10000	1860	
COc1ccc([C@H]2CC(=O)N(c3ccc(C)c(N)c3)C2)cc1OC1CCCC1	> 10000	196	
COc1ccc([C@H]2CC(=O)N(c3ccccc3C#N)C2)cc1OC1CCCC1	> 10000	> 10000	
COc1ccc([C@H]2CC(=O)N(c3ccc(S(C)(=O)=O)cc3)C2)cc1OC1CCCC1	> 10000	180	
COc1ccc([C@H]2CC(=O)N(c3cccc(NCc4ccoc4)c3)C2)cc1OC1CCCC1	> 10000	1960	
COc1ccc([C@H]2CC(=O)N(c3cccc(C(F)(F)F)c3)C2)cc1OC1CCCC1	> 10000	2950	
COc1ccc([C@H]2CC(=O)N(c3ccc(C(F)(F)F)cc3)C2)cc1OC1CCCC1	> 10000	3620	
COc1ccc([C@H]2CC(=O)N(c3ccccc3N)C2)cc1OC1CCCC1	> 10000	> 10000	
O=C1Nc2ccc(Cl)cc2[C@@](C#CC2CC2)(C(F)(F)F)O1 [EFAVIRENZ]			EC50 [3]: 1 nM; EC50 [4]: 10 nM; EC50 [6]: 2530 nM; EC50 [8]: 32 nM
COc1ccc([C@H]2CC(=O)N(c3cccc(NS(=O)(=O)c4cc(C)ccc4OC)c3)C2)cc1OC1CCCC1	> 10000	33	Selectivity ratio [2]: 1; EC50 [3]: 507 nM; EC50 [4]: 23 nM; Selectivity ratio [5]: 5.2; Selectivity ratio [7]: 15; EC50 [8]: 172 nM; Selectivity ratio [9]: 0.7
COc1ccc([C@H]2CC(=O)N(c3cccc(N)c3C)C2)cc1OC1CCCC1	> 10000	> 10000	
COc1ccc([C@H]2CC(=O)N(c3cccc(N(C)C)c3)C2)cc1OC1CCCC1	> 10000	4710	
COc1ccc([C@H]2CC(=O)N(Cc3cccc(C#N)c3)C2)cc1OC1CCCC1	> 10000	> 10000	
COc1ccc([C@H]2CC(=O)N(c3cc(N)cc(N)c3)C2)cc1OC1CCCC1	> 10000	> 10000	
COc1ccc(OC)c(S(=O)(=O)Nc2cccc(N3C[C@@H](c4ccc(OC)c(OC5CCCC5)c4)CC3=O)c2)c1	7590	104	
